Data published in ChEMBL document CHEMBL3997774, “Identification of Picrasidine C as a Subtype-Selective PPARα Agonist” (J Nat Prod, 2016).
Active and inactive are the calls of the source. The calls are words filed in the database; no cut-off is given here.

Legend:
Format in all cases: cell-based
[1] = target: T1, Peroxisome proliferator-activated receptor alpha (Homo sapiens) (UniProt Q07869); assay: Agonist activity at PPARalpha in human THP1 cells assessed as induction of PDK4 mRNA expression at 20 uM in presence of MK-886 after 24 hrs by RT-qPCR analysis
T1 sequence (whole entry): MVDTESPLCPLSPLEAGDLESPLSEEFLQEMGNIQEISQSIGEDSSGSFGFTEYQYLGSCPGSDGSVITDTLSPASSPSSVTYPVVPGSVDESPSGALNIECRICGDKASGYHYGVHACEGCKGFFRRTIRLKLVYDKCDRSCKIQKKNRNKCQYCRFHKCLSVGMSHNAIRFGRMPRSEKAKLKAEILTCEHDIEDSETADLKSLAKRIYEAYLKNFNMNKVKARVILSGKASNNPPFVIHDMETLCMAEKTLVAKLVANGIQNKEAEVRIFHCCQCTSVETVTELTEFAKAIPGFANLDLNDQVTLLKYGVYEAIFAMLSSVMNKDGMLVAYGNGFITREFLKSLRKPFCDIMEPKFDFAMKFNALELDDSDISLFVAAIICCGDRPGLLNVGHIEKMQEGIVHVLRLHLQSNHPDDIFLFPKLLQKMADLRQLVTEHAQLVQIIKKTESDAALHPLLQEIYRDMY
Method in brief: (§1)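 PMA-differentiated THP-1 cells (200 nM, 48 h) pretreated 1 h with MK-886 (200 μM), then given compound or 0.1% DMSO for 24 h. Target mRNA measured by SYBR RT-qPCR and normalized to β-actin. Fold induction over solvent, four experiments (mean ± SD, n = 4).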

[2] = target: T1, Peroxisome proliferator-activated receptor alpha (Homo sapiens); assay: Agonist activity at PPARalpha in human THP1 cells assessed as induction of PPARalpha mRNA expression at 20 uM in presence of MK-886 after 24 hrs by RT-qPCR analysis; method in brief: as §1
[3] = target: T1, Peroxisome proliferator-activated receptor alpha (Homo sapiens); assay: Agonist activity at PPARalpha in human THP1 cells assessed as induction of PDK4 mRNA expression after 24 hrs by RT-qPCR analysis
Method in brief: (§2)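 THP-1 cells (RPMI-1640, 10% FBS) differentiated with 200 nM PMA for 48 h, then treated 24 h with compound (1, 10, 20 μM; reference 50 μM) or 0.1% DMSO. Total RNA extracted, reverse transcribed. SYBR qPCR, 40 cycles (98 °C 5 s, 55 °C 20 s, 72 °C 30 s). Normalized to β-actin mRNA. Fold over solvent, n = 4 (mean ± SD).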

[4] = system: THP-1; assay: Cytotoxicity against PMA-differentiated human THP1 cells assessed as reduction in cell viability at 10 uM after 24 hrs by MTS assay; conditions: thp-1, 24 h
[5] = target: T2, Peroxisome proliferator-activated receptor gamma (Homo sapiens, UniProt P37231); assay: Agonist activity at GAL4-DBD fused human PPARgamma-LBD (157 to 475 residues) expressed in human HepG2 cells at 0.1 to 20 uM after 24 hrs by luciferase reporter gene based mammalian one hybrid assay relative to control
T2 sequence (P37231 whole entry): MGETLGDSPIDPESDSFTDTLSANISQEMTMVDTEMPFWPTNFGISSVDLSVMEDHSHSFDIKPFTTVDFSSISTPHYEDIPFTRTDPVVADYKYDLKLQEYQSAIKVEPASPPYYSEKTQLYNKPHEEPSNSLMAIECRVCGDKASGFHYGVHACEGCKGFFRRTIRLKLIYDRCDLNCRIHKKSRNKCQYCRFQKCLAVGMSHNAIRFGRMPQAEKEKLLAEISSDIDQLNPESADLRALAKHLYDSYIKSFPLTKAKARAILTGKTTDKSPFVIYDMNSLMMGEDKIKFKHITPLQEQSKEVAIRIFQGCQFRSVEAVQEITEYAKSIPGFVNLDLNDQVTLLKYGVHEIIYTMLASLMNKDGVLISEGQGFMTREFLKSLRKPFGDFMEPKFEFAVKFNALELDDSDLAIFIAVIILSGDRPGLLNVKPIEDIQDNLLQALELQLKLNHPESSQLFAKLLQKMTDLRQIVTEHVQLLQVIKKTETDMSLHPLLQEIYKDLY
Method in brief: (§3)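 HepG2 cells (DMEM, 10% FBS) transfected with GAL4-DBD/human PPAR-LBD expression vector (0.05 μg), GALRE-luc reporter (0.1 μg) and pGL4.74 Renilla (0.01 μg). After overnight incubation, 0.1–20 μM compound or 0.1% DMSO for 24 h. Dual-luciferase readout, firefly normalized to Renilla. Fold activation over solvent, four independent transfections (mean ± SD, n = 4).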

[6] = target: T1, Peroxisome proliferator-activated receptor alpha (Homo sapiens); assay: Agonist activity at GAL4-DBD fused human PPARalpha-LBD (159 to 468 residues) expressed in human HepG2 cells after 24 hrs by dual luciferase reporter gene based mammalian one hybrid assay relative to control; method in brief: as §3
[7] = target: T1, Peroxisome proliferator-activated receptor alpha (Homo sapiens); assay: Agonist activity at PPARalpha in human THP1 cells assessed as induction of CPT-1 mRNA expression after 24 hrs by RT-qPCR analysis; method in brief: as §2
[8] = target: T3, Peroxisome proliferator-activated receptor delta (Homo sapiens) (UniProt Q03181); assay: Antagonist activity at GAL4-DBD fused human PPARbeta/delta-LBD (136 to 441 residues) expressed in human HepG2 cells assessed as inhibition of GW0742-induced receptor activation at 10 uM by luciferase reporter gene based mammalian one hybrid assay
T3 sequence (whole entry): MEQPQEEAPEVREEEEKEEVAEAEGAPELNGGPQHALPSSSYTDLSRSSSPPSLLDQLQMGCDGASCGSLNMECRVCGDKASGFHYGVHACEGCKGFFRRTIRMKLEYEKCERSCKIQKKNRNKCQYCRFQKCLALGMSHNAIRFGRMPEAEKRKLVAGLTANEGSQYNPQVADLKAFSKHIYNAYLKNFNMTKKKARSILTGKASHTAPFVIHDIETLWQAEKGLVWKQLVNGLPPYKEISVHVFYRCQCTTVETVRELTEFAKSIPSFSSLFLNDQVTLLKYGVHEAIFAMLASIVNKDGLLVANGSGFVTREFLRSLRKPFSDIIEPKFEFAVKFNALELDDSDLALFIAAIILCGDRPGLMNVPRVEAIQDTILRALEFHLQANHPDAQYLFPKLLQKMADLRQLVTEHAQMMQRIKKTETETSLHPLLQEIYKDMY
Method in brief: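 HepG2 cells transfected with GAL4/PPARβ/δ-LBD vector (0.05 μg), GALRE-luc (0.1 μg) and pGL4.74 (0.01 μg). Treated 24 h with 10 μM compound, 10 μM GW0742, or both together, vs 0.1% DMSO. Dual-luciferase, Renilla-normalized. Fold over solvent, four transfections (mean ± SD, n = 4).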

[9] = system: HepG2; assay: Cytotoxicity against human HepG2 cells assessed as reduction in cell viability at 10 uM after 24 hrs by MTS assay; conditions: hepg2, 24 h
[10] = target: T1, Peroxisome proliferator-activated receptor alpha (Homo sapiens); assay: Agonist activity at PPARalpha in human THP1 cells assessed as induction of CPT-1 mRNA expression at 20 uM in presence of MK-886 after 24 hrs by RT-qPCR analysis; method in brief: as §1
[11] = target: T1, Peroxisome proliferator-activated receptor alpha (Homo sapiens); assay: Agonist activity at full length human N-terminal Myc-tagged PPARalpha expressed in human HepG2 cells coexpressing RXRalpha assessed as transcriptional activation of PPRE at 10 uM incubated for 24 hrs by dual luciferase reporter gene assay
Method in brief: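 HepG2 cells co-transfected with PPRE-luc reporter (0.1 μg), PPARα and RXRα expression vectors (0.05 μg each) and pGL4.74 (0.01 μg). Treated 24 h with test compound or 0.1% DMSO. Dual-luciferase readout, firefly/Renilla. Fold activation over solvent, four independent transfections (mean ± SD, n = 4).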

[12] = target: T1, Peroxisome proliferator-activated receptor alpha (Homo sapiens); assay: Agonist activity at PPARalpha in human THP1 cells assessed as induction of PPARalpha mRNA expression after 24 hrs by RT-qPCR analysis; method in brief: as §2
[13] = target: T1, Peroxisome proliferator-activated receptor alpha (Homo sapiens); assay: Agonist activity at GAL4-DBD fused human PPARalpha-LBD (159 to 468 residues) expressed in human HepG2 cells at 10 uM after 24 hrs by dual luciferase reporter gene based mammalian one hybrid assay relative to control; method in brief: as §3
[14] = target: T1, Peroxisome proliferator-activated receptor alpha (Homo sapiens); assay: Agonist activity at PPARalpha in human THP1 cells assessed as induction of ABCA1 mRNA expression at 20 uM in presence of MK-886 after 24 hrs by RT-qPCR analysis; method in brief: as §1
[15] = target: T1, Peroxisome proliferator-activated receptor alpha (Homo sapiens); assay: Agonist activity at PPARalpha in human THP1 cells assessed as induction of ABCA1 mRNA expression after 24 hrs by RT-qPCR analysis; method in brief: as §2
[16] = target: T4, Peroxisome proliferator-activated receptor delta (Homo sapiens, UniProt Q03181); assay: Agonist activity at GAL4-DBD fused human PPARbeta/delta-LBD (136 to 441 residues) expressed in human HepG2 cells at 0.1 to 20 uM after 24 hrs by luciferase reporter gene based mammalian one hybrid assay relative to control; method in brief: as §3
T4 sequence (Q03181 whole entry): T3 sequence (whole entry)

Row | Structure (SMILES) | Activity [1] | Activity [2] | Activity [3] | Activity [4] | Activity [5] | Activity [6] | Activity [7] | inhibition [8] | Activity [9] | Activity [10] | Activity [11] | Activity [12] | Activity [13] | Activity [14] | Activity [15] | Activity [16]
1 | COc1cccc2c1[nH]c1c(CCC(OC)C(=O)c3nccc4c3[nH]c3ccccc34)ncc(OC)c12 (configuration not stated) [PICRASIDINE C] | inactive | inactive | Dose-dependent effect | Non-Toxic | Not Active | Dose-dependent effect | Dose-dependent effect | inactive | Non-Toxic | inactive | Active | Dose-dependent effect | Active | inactive | Dose-dependent effect | Not Active
2 | Cc1cccc(Nc2cc(Cl)nc(SCC(=O)O)n2)c1C |  |  |  |  |  |  |  |  |  |  |  |  | Active |  |  | 
